According to ChEMBL document CHEMBL3425479, “Discovery, synthesis, and molecular pharmacology of selective positive allosteric modulators of the δ-opioid receptor” (J Med Chem, 2015):
Active and inactive are the calls of the source. The calls are words filed in the database; no cut-off is given here.

Key:
[1] = Solubility of the compound in phosphate buffered saline assessed as particulate matter formation at >1 uM by nephelometric analysis; format: physicochemical; settings: buffer
[2] = Solubility of the compound in HBSS/HEPES/FBS assessed as particulate matter formation at >3 uM by nephelometric analysis; format: physicochemical; settings: buffer
CHO [3] = assay: Effect on delta receptor deficient CHO cells assessed as inhibition of cAMP accumulation; format: functional, cell-based; settings: Cricetulus griseus
How it was run: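 Parental CHO cells lacking δ receptor, test compound added alone. Cells in HBSS + 25 mM HEPES + 0.05% BSA, 2000 cells/well, with forskolin at 2 μM final. Incubated 45 min at rt. cAMP measured by TR-FRET (665/615 nm ratio) against a cAMP standard curve run alongside.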

CHO [4] = assay: Induction of ERK2 phosphorylation in delta receptor deficient CHO cells; format: cell-based; settings: Cricetulus griseus
How it was run: (§1)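 Parental CHO cells lacking δ receptor, test compound added alone. Cells serum-starved overnight in DMEM, then stimulated at 37 °C. Phospho-ERK1/2 measured in lysates by AlphaScreen SureFire. Basal in serum-free medium was set as 0% and 10% serum response as 100%.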

CHO [5] = assay: Induction of ERK1 phosphorylation in delta receptor deficient CHO cells; format: cell-based; settings: Cricetulus griseus; how it was run: as §1
[6] = target: T1, Delta-type opioid receptor (Homo sapiens, UniProt P41143); assay: Positive allosteric modulation of human delta opioid receptor-1 expressed in CHO cells assessed as potentiation of leu-enkephalin-induced response after 90 mins by beta-arrestin recruitment assay; format: cell-based
[7] = target: T1, Delta-type opioid receptor; assay: Agonist activity at human delta opioid receptor-1 expressed in CHO cells after 90 mins by beta-arrestin recruitment assay; format: cell-based
How it was run: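 PathHunter CHO cells (OPRD1 or OPRM1) plated overnight at 37 °C in F-12 with 10% FBS and 25 mM HEPES. […] Incubated 90 min at room temperature, then luminescence read 1 h after detection reagent.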

CHO [8] = assay: Selectivity ratio of EC50 for human mu opioid receptor-1 expressed in CHO cells to EC50 for human delta opioid receptor-1 expressed in CHO cells; format: cell-based
How it was run: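 The δ/μ potency ratio is built from PAM-mode β-arrestin EC50 values in PathHunter CHO-OPRD1 and CHO-OPRM1 cells. […] Incubation was 90 min at room temperature with luminescence read-out.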

Mu-type opioid receptor = Mu-type opioid receptor (Homo sapiens, UniProt P35372); assay: Positive allosteric modulation of human mu opioid receptor-1 expressed in CHO cells assessed as potentiation of endomorphin 1-induced response after 90 mins by beta-arrestin recruitment assay; format: cell-based
[9] = target: T1, Delta-type opioid receptor; settings: CHO
[10] = target: T1, Delta-type opioid receptor; settings: CHO; remark: listed apart in the source
[11] = target: T1, Delta-type opioid receptor; settings: CHO; remark: listed apart in the source
[12] = target: T1, Delta-type opioid receptor; settings: CHO; remark: listed apart in the source
[13] = target: T1, Delta-type opioid receptor; settings: CHO; remark: listed apart in the source
[14] = target: T1, Delta-type opioid receptor; settings: CHO; remark: listed apart in the source
[15] = target: T1, Delta-type opioid receptor; settings: CHO; remark: listed apart in the source
[16] = target: T1, Delta-type opioid receptor; settings: CHO; remark: listed apart in the source
[17] = target: T1, Delta-type opioid receptor; assay: Partial agonist activity at human delta opioid receptor expressed in CHO cells after 1 hr by [35S]GTPgammaS binding assay relative to SNC80; format: functional, cell-based

Sequence of Mu-type opioid receptor (P35372 whole entry): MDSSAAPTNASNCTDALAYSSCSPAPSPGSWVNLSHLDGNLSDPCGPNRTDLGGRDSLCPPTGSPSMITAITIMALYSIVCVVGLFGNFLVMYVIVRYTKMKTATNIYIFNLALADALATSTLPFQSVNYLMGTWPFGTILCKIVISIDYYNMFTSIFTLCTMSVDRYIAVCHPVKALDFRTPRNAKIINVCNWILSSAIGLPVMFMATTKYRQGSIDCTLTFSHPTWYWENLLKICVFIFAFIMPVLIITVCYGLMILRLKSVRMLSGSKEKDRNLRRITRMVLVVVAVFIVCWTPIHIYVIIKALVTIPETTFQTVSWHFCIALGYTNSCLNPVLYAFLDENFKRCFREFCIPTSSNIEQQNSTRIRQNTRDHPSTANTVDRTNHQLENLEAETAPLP
T1 sequence (P41143 whole entry): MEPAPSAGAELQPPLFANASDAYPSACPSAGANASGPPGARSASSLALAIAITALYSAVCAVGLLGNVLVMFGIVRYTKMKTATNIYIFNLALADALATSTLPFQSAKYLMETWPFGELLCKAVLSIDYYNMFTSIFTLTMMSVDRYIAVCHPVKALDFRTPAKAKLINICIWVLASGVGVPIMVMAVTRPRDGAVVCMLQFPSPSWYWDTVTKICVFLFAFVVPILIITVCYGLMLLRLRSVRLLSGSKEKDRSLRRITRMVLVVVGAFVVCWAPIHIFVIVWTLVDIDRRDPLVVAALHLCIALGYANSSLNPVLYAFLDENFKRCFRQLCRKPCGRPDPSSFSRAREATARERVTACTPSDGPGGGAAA

| Structure (SMILES) | EC50 [6] [µM] | Activity [7] | Ratio EC50 (CHO [8]) | EC50 (Mu-type opioid receptor) [µM] | Emax (Mu-type opioid receptor) [%] | other results |
| --- | --- | --- | --- | --- | --- | --- |
| Cc1ccccc1COc1ccc(C2C3=C(CC(C)(C)CC3=O)OC3=C2C(=O)CC(C)(C)C3)cc1 |  |  |  |  |  | solubility [1]: Insoluble; solubility [2]: Insoluble; Activity (CHO [3]): inactive; Activity (CHO [4]): inactive; Activity (CHO [5]): inactive |
| Cc1cccc(COc2ccc(C3C4=C(CC(C)(C)CC4=O)OC4=C3C(=O)CC(C)(C)C4)cc2)c1 | 0.2 | inactive | 15 | 3 | 120 |  |
| CC1(C)CC(=O)C2=C(C1)OC1=C(C(=O)CC(C)(C)C1)C2c1ccc(OCc2ccccc2)cc1 |  | inactive | 30 | 6 | 130 |  |
| C=CCN1C[C@H](C)N([C@H](c2ccc(C(=O)N(CC)CC)cc2)c2cccc(OC)c2)C[C@H]1C |  |  |  |  |  | log(activity) [9]: 0.66; pKA [10]: 7.7; log(activity) [11]: 0.86; log(activity) [12]: 1.06; pKA [13]: 7.7; pKA [14]: 6.38; pKA [15]: 7.7; log(activity) [16]: 0.56 |
| Cc1ccc(COc2ccc(C3C4=C(CC(C)(C)CC4=O)OC4=C3C(=O)CC(C)(C)C4)cc2)cc1 | 0.3 | inactive | 13 | 4 | 65 |  |
| CC1(C)CC(=O)C2=C(C1)OC1=C(C(=O)CC(C)(C)C1)C2c1ccc(OCc2ccccc2F)cc1 | 0.1 |  |  |  |  |  |
| CC1(C)CC(=O)C2=C(C1)OC1=C(C(=O)CC(C)(C)C1)C2c1ccc(OCc2ccccc2S(C)(=O)=O)cc1 | 0.9 | inactive | 6 | 5 | 42 |  |
| CC1(C)CC(=O)C2=C(C1)OC1=C(C(=O)CC(C)(C)C1)C2c1ccc(OCc2ccccc2Br)cc1 | 0.05 |  |  |  |  | solubility [1]: Insoluble; solubility [2]: Insoluble |
| CC1(C)CC(=O)C2=C(C1)OC1=C(C(=O)CC(C)(C)C1)C2c1ccc(OCc2ccccc2OC(F)(F)F)cc1 | 0.3 | inactive | 7 | 2 | 111 |  |
| CC1(C)CC(=O)C2=C(C1)OC1=C(C(=O)CC(C)(C)C1)C2c1ccc(OCc2ccccc2C(F)(F)F)cc1 | > 10 | inactive |  | > 10 | > 20 |  |
| CC1(C)CC(=O)C2=C(C1)OC1=C(C(=O)CC(C)(C)C1)C2c1ccc(OCc2ccccc2CO)cc1 | 1 | inactive | 10 | 10 | 112 |  |
| CC1(C)CC(=O)C2=C(C1)OC1=C(C(=O)CC(C)(C)C1)C2c1ccc(OCc2ccccc2Cl)cc1 | 0.3 | inactive |  | > 10 | > 100 |  |
| CC1(C)CC(=O)C2=C(C1)OC1=C(C(=O)CC(C)(C)C1)C2c1ccc(OCc2ccccc2OC(F)F)cc1 | 0.2 | inactive | 15 | 3 | 80 |  |
| CN1CC[C@]2(c3cccc(O)c3)Cc3nc4ccccc4cc3C[C@H]2C1 |  |  |  |  |  | Activity [17]: 84%; pKA [10]: 8.4; log(activity) [12]: 0.22; pKA [15]: 7.6; log(activity) [16]: 0.67 |
| CC1(C)CC(=O)C2=C(C1)OC1=C(C(=O)CC(C)(C)C1)C2c1ccc(OCc2ccc(F)cc2)cc1 | 0.1 |  |  |  |  |  |
| CC1(C)CC(=O)C2=C(C1)OC1=C(C(=O)CC(C)(C)C1)C2c1ccc(OCc2cccc(F)c2)cc1 | 1 | inactive | 7 | 7 | 182 |  |
| CC1(C)CC(=O)C2=C(C1)OC1=C(C(=O)CC(C)(C)C1)C2c1ccc(OCc2cccc(Cl)c2Cl)cc1 | 0.1 |  |  |  |  |  |
